Assay results taken from ChEMBL document CHEMBL1132600.

Columns and labels:
[1] = substrate: CCCCC/C=C\C/C=C\C/C=C\C/C=C\CCCC(=O)Nc1ccccc1O
[2] = substrate: CCCCC/C=C\C/C=C\C/C=C\C/C=C\CCCC(=O)N[C@H](C)CO; assay: (§1) Km value for hydrolysis by rat brain microsomal anandamide amidohydrolase (AAH).
Summary of the method: (§2)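 Sprague–Dawley rat brain microsomes (105000g pellet) at 0.3 mg/mL protein, 37 °C, pH 7.4, BSA as carrier. Varied substrate concentrations, sampled at least four times within the linear initial range. Arachidonic acid formed measured by RP-HPLC (UV 204 nm, calibration curve). Initial velocity vs substrate concentration fitted to Michaelis–Menten.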

[3] = substrate: CCCCC/C=C\C/C=C\C/C=C\C/C=C\CCCC(N)=O; assay: as §1
Summary of the method: as §2

[4] = substrate: CCCCC/C=C\C/C=C\C/C=C\C/C=C\CCCC(=O)N[C@@H](C)CO; assay: as §1
Summary of the method: as §2

[5] = substrate: CCCCC/C=C\C/C=C\C/C=C\C/C=C\CCCC(=O)Nc1ccccc1O; assay: as §1
Summary of the method: as §2

[6] = substrate: CCCCC/C=C\C/C=C\C/C=C\C/C=C\CCCC(=O)NCCO; assay: as §1
Summary of the method: as §2

[7] = substrate: CCCCC/C=C\C/C=C\C/C=C\C/C=C\CCCC(=O)N[C@H](C)CO; assay: (§3) V max value for hydrolysis by rat brain microsomal anandamide amidohydrolase (AAH).
Summary of the method: as §2

[8] = substrate: CCCCC/C=C\C/C=C\C/C=C\C/C=C\CCCC(N)=O; assay: as §3
Summary of the method: as §2

[9] = substrate: CCCCC/C=C\C/C=C\C/C=C\C/C=C\CCCC(=O)N[C@@H](C)CO; assay: as §3
Summary of the method: as §2

[10] = substrate: CCCCC/C=C\C/C=C\C/C=C\C/C=C\CCCC(=O)NCCO; assay: as §3
Summary of the method: as §2

B1: Fatty-acid amide hydrolase 1 (Rattus norvegicus), P97612 (protein)
chain: MVLSEVWTTLSGVSGVCLACSLLSAAVVLRWTGRQKARGAATRARQKQRASLETMDKAVQRFRLQNPDLDSEALLTLPLLQLVQKLQSGELSPEAVFFTYLGKAWEVNKGTNCVTSYLTDCETQLSQAPRQGLLYGVPVSLKECFSYKGHDSTLGLSLNEGMPSESDCVVVQVLKLQGAVPFVHTNVPQSMLSFDCSNPLFGQTMNPWKSSKSPGGSSGGEGALIGSGGSPLGLGTDIGGSIRFPSAFCGICGLKPTGNRLSKSGLKGCVYGQTAVQLSLGPMARDVESLALCLKALLCEHLFTLDPTVPPLPFREEVYRSSRPLRVGYYETDNYTMPSPAMRRALIETKQRLEAAGHTLIPFLPNNIPYALEVLSAGGLFSDGGRSFLQNFKGDFVDPCLGDLILILRLPSWFKRLLSLLLKPLFPRLAAFLNSMRPRSAEKLWKLQHEIEMYRQSVIAQWKAMNLDVLLTPMLGPALDLNTPGRATGAISYTVLYNCLDFPAGVVPVTTVTAEDDAQMELYKGYFGDIWDIILKKAMKNSVGLPVAVQCVALPWQEELCLRFMREVEQLMTPQKQPS
B1 gave a Vmax (nM min-1 mg-1) [1] of 3.17, a Km [2] of 33 µM and a Km [3] of 2.34 µM. The Km [4] was 7.94 µM, the Km [5] was 7.31 µM and the Km [6] was 2.78 µM. For the same protein, the Vmax (nM min-1 mg-1) [7] was 0.37, the Vmax (nM min-1 mg-1) [8] was 2.89 and the Vmax (nM min-1 mg-1) [9] was 0.39. The Vmax (nM min-1 mg-1) [10] was 1.4.
